Assays:
V79MZh = test: Selectivity factor, ratio of IC50 for human CYP11B1 to IC50 for human CYP11B2 expressed in hamster V79MZh cells; format: cell-based
How it was run: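 SF calculated as IC50(CYP11B1)/IC50(CYP11B2). Both IC50s come from V79MZh hamster fibroblasts expressing the human enzyme, with [1,2-³H]-11-deoxycorticosterone at 100 nM as substrate.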

[1] = target: T1, Cytochrome P450 11B1, mitochondrial (Homo sapiens, UniProt P15538); test: (§1) Inhibition of human CYP11B1 expressed in hamster V79MZh cells using [1,2-3H]-11-deoxy-corticosterone as substrate; format: cell-based
T1 sequence (P15538 whole entry): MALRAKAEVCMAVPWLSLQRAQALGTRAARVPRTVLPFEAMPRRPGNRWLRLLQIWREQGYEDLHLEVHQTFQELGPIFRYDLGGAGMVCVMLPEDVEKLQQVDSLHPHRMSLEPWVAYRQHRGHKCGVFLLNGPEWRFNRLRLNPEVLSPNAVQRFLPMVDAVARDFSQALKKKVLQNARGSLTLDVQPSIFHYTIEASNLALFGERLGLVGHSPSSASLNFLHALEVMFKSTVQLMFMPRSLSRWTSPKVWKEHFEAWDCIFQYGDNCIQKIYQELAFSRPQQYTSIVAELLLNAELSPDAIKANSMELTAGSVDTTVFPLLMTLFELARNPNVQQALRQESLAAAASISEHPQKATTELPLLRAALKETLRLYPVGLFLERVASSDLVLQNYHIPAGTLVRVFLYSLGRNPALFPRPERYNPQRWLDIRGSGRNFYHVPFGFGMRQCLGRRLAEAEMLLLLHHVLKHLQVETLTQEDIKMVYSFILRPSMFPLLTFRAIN
How it was run: (§2)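 V79MZh hamster fibroblasts stably expressing human CYP11B1 or CYP11B2, incubated with [1,2-³H]-11-deoxycorticosterone (100 nM) and inhibitor at varying concentrations. IC50 taken as mean of at least three experiments (relative SD under 25%).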

CYP17 = target: T2, CYP17 (Homo sapiens, UniProt P05093); test: Inhibition of human CYP17 expressed in Escherichia coli using progesterone as substrate at 2 uM; conditions: probe progesterone
T2 sequence (P05093 whole entry): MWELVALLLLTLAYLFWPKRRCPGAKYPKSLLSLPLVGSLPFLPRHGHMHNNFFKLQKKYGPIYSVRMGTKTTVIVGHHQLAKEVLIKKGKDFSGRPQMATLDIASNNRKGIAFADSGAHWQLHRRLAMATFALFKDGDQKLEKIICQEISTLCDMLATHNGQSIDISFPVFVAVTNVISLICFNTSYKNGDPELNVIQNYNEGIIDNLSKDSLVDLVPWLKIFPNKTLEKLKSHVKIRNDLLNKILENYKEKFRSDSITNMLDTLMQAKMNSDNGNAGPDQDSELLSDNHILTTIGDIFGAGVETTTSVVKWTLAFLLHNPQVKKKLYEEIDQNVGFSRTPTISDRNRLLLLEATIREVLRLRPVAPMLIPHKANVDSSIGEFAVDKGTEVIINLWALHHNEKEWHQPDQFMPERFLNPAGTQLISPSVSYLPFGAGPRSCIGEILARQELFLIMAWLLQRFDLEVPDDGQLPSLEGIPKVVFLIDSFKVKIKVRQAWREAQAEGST
How it was run: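 Enzyme source was the 90000g sediment of E. coli coexpressing human CYP17 and cytochrome P450 reductase. Progesterone substrate at 25 μM, NADPH cofactor, inhibitor at 2 μM. Percent inhibition is the mean of at least two experiments (SD under 10%).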

[2] = target: T3, Cytochrome P450 11B2, mitochondrial (Homo sapiens, UniProt P19099); test: (§3) Inhibition of human CYP11B2 expressed in hamster V79MZh cells using [1,2-3H]-11-deoxy-corticosterone as substrate; format: cell-based; how it was run: as §2
T3 sequence (P19099 whole entry): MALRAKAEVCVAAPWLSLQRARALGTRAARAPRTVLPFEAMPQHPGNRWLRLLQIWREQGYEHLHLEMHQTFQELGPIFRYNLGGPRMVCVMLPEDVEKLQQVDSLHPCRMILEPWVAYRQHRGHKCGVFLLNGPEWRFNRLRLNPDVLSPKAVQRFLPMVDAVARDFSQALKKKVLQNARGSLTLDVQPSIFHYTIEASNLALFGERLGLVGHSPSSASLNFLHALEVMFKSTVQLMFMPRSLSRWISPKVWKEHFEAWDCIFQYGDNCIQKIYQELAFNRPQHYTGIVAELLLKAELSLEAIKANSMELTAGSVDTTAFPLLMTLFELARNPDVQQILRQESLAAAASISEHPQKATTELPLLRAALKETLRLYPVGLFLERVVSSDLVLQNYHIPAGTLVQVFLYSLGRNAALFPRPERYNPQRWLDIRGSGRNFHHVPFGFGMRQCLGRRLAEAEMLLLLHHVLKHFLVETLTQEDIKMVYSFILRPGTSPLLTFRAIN

Aromatase = target: T4, Aromatase (Homo sapiens, UniProt P11511); test: Inhibition of human CYP19 using [1beta-3H]androstenedione as substrate by 3H2O method
T4 sequence (P11511 whole entry): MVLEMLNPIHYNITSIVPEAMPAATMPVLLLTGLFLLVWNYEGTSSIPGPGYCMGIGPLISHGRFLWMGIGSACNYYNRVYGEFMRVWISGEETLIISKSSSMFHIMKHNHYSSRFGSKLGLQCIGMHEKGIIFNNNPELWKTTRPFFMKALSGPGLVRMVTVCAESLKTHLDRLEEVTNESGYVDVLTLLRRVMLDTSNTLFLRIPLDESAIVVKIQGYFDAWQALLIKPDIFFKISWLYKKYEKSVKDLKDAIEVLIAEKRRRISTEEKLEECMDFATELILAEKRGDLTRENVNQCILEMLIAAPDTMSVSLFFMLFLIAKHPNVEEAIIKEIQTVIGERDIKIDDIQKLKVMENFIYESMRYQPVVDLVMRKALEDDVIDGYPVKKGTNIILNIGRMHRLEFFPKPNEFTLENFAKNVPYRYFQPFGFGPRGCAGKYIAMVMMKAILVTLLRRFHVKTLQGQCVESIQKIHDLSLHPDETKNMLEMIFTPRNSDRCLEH

CYP19 (aromatase) = target: T5, CYP19 (aromatase) (Homo sapiens, UniProt P11511); test: Inhibition of human CYP19 using [1beta-3H]androstenedione as substrate at 500 nM by 3H2O method; conditions: probe [1beta-3H]androstenedione
T5 sequence (P11511 whole entry): T4 sequence (P11511 whole entry)
How it was run: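 Human placental microsomes as CYP19 source. [1β-³H]androstenedione substrate at 500 nM, activity read by ³H₂O release. IC50 is the mean of at least three experiments (relative SD under 25%).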

CYP11B1 = target: T6, CYP11B1 (Homo sapiens, UniProt P15538); test: as §1; format: cell-based; conditions: human, hamster V79MZh cells expressing human CYP11B1, probe [1,2-3H]-11-deoxy-corticosterone; how it was run: as §2
T6 sequence (P15538 whole entry): T1 sequence (P15538 whole entry)

CYP11B2 = target: T7, CYP11B2 (Homo sapiens, UniProt P19099); test: as §3; format: cell-based; conditions: human, hamster V79MZh cells expressing human CYP11B2, probe [1,2-3H]-11-deoxy-corticosterone; how it was run: as §2
T7 sequence (P19099 whole entry): T3 sequence (P19099 whole entry)

SMILES | IC50 [1] [nM] | inhibition at 2 µM (CYP17) [%] | IC50 [2] [nM] | IC50 (Aromatase) [nM] | inhibition at 500 nM (CYP19 (aromatase)) [%] | IC50 (CYP11B1) [nM] | IC50 (CYP11B2) [nM] | Ratio IC50 (V79MZh)
O=C1CCc2cc(C(O)(c3ccccc3)c3ccncc3)cc3c2N1CC3 (stereo not drawn) | 745 | 43 | 85 | 105 |  |  |  | 8.8
COc1ccccc1C(c1ccncc1)c1cc2c3c(c1)CCN3C(=O)CC2 (stereo not drawn) | 276 | 33 | 128 | 81 |  |  |  | 2.2
O=C1CCc2cc(C(C3CC3)n3ccnc3)cc3c2N1CC3 (stereo not drawn) |  | 41 |  |  |  | 2.2 | 24 | 0.1
O=C1CCc2cc(C(c3ccncc3)c3cccc(Cl)c3)cc3c2N1CC3 (stereo not drawn) | 646 | 58 | 51 | 19 |  |  |  | 13
COc1cccc(C(c2ccncc2)c2cc3c4c(c2)CCN4C(=O)CC3)c1 (stereo not drawn) | 2540 | 50 | 139 | 59 |  |  |  | 18
O=C1CCc2cc(Cc3cccnc3)cc3c2N1CC3 | 16 | < 3 | 74 | 3340 |  |  |  | 0.2
C=C(c1ccncc1)c1cc2c3c(c1)CCN3C(=O)CC2 | 1230 | 17 | 96 | 565 |  |  |  | 13

Now from value to compound, other results behind:

IC50 [1] [nM] | inhibition at 2 µM (CYP17) [%] | IC50 [2] [nM] | IC50 (Aromatase) [nM] | inhibition at 500 nM (CYP19 (aromatase)) [%] | IC50 (CYP11B1) [nM] | IC50 (CYP11B2) [nM] | SMILES | Ratio IC50 (V79MZh)
715 |  | 1.1 |  | 18 |  |  | O=C1CCc2cc(-c3cccnc3)cc3c2N1CC3 | 650
92 | 60 | 32 | 55 |  |  |  | O=C1CCc2cc(C(c3ccncc3)c3ccc(Cl)cc3)cc3c2N1CC3 (stereo not drawn) | 2.9
88 | 55 | 56 | 116 |  |  |  | O=C1CCc2cc(C(c3ccncc3)c3ccc(F)cc3)cc3c2N1CC3 (stereo not drawn) | 1.6
224 | 8 | 204 | 2130 |  |  |  | O=C1CCc2cc(Cc3ccncc3)cc3c2N1CC3 | 1.1

Reference: ChEMBL document CHEMBL2311453, “Tetrahydropyrroloquinolinone type dual inhibitors of aromatase/aldosterone synthase as a novel strategy for breast cancer patients with elevated cardiovascular risks” (J Med Chem, 2013)
